The target of series [1] is T1, Histone deacetylase (Homo sapiens) (UniProt Q13547+O15379+Q9UBN7+Q92769+Q9UQL6+Q8WUI4+Q9BY41+Q96DB2+P56524+Q9UKV0+Q969S8). In words: Inhibition of HDAC in human HeLa cell extract at 100 uM after 15 mins by fluorescence assay. The class given is protein assay.
A short description of series [2]: Cytotoxicity against human MCF7 cells assessed as cell viability at 15 uM after 72 hrs by Celltitre-glo assay. The series is classed as cell-based. As to conditions: read-out: Activity.
Series [3] deals with T1, Histone deacetylase (Homo sapiens). In words: Inhibition of HDAC in human MeT-5A cells assessed as hisone H3 acetylation after 16 hrs by BRET assay. The class given is cell-based. Summed up: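 MeT-5A cells transfected with phRluc-C1-BrD and pEYFP-C1 histone H3, then exposed 16 h to increasing doses; BRET signal read as measure of histone H3 acetylation (rise in signal = more acetylation). SAHA used as positive control. Means ± SEM of three independent experiments.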
For orientation: BRET reads energy transfer from a luciferase to a nearby fluorophore.

Series [4] addresses T2, Protein deacetylase HDAC6 (Homo sapiens, UniProt Q9UBN7).
T2 sequence (Q9UBN7 whole entry): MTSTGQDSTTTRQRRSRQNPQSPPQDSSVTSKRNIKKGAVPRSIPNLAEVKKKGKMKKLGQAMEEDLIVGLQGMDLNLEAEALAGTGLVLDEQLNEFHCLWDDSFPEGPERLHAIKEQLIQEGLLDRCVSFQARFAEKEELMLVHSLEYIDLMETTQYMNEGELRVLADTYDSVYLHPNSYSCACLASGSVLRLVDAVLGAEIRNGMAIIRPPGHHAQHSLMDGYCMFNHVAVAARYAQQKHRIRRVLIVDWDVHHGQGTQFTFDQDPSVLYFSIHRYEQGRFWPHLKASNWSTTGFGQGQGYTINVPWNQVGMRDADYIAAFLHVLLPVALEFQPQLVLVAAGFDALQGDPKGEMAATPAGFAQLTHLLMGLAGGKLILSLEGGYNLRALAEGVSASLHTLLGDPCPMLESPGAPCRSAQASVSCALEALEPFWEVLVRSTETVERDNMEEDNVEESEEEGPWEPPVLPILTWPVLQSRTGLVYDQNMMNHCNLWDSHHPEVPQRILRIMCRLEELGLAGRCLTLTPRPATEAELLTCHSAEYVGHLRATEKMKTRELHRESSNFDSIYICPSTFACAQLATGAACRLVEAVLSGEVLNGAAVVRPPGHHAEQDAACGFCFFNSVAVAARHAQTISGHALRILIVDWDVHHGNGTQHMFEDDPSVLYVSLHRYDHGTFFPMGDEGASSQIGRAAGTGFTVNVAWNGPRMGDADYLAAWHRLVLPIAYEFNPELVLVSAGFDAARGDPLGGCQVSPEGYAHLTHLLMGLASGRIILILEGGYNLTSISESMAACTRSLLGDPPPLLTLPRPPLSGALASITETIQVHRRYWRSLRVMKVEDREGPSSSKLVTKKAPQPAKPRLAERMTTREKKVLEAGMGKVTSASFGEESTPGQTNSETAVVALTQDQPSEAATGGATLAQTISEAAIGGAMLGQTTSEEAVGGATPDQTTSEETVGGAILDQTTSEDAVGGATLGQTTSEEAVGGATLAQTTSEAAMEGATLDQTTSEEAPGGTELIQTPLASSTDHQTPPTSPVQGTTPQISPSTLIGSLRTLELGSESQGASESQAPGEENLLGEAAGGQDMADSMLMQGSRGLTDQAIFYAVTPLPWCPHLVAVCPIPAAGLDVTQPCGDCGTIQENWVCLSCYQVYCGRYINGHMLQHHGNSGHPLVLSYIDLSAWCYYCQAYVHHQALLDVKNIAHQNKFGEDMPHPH
In words: Inhibition of HDAC6 (unknown origin) after 15 mins by fluorescence assay.

The target of series [5] is Histone deacetylase 1 (Homo sapiens, UniProt Q13547). As to the kind of experiment: Inhibition of HDAC1 (unknown origin) after 15 mins by fluorescence assay.
In series [6] the target is T3, Retinoic acid receptor beta (Homo sapiens) (UniProt P10826).
T3 sequence (whole entry): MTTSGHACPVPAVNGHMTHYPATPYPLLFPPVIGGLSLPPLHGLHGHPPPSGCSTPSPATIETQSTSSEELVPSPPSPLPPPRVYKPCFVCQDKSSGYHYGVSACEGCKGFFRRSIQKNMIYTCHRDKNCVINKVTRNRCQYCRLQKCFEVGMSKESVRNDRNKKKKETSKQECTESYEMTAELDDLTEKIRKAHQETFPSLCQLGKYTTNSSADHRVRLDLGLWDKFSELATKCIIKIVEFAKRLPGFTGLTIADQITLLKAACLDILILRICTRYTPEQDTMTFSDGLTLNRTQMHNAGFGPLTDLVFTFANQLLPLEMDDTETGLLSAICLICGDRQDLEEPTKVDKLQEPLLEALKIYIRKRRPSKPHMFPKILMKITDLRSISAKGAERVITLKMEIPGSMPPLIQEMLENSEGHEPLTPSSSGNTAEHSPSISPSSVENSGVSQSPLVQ
As to the kind of experiment: Inhibition of RAR-beta (unknown origin) assessed as change in DNA methylation. Summed up: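 DNA methylation changes assessed by specific PCR for RARb.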

A short description of series [7]: Cytotoxicity against human MeT-5A cells after 16 hrs by luciferase reporter gene assay. The class given is cell-based. Background: In a reporter assay the amount or activity of a reporter protein is the signal.
Series [8] can be described thus: Cytotoxicity against human HepG2 cells assessed as cell viability at 15 uM after 72 hrs by Celltitre-glo assay. The series is classed as cell-based. As to conditions: read-out: Activity.
In series [9] the target is Histone deacetylase 2 (Homo sapiens, UniProt Q92769). In words: Inhibition of HDAC2 (unknown origin) after 15 mins by fluorescence assay.
In series [10] the target is T4, NAD-dependent protein deacetylase sirtuin-2 (Homo sapiens) (UniProt Q8IXJ6).
T4 sequence (whole entry): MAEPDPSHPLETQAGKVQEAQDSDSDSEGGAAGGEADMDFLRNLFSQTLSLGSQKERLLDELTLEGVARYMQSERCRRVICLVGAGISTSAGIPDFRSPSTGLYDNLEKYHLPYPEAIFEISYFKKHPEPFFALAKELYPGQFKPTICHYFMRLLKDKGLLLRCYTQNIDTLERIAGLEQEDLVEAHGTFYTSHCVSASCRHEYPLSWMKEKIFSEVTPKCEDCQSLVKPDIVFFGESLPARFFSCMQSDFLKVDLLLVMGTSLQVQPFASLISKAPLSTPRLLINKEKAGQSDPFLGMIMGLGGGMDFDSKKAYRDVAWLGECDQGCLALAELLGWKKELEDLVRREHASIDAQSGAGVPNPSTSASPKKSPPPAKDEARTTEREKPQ
In words: Modulation of sirtuin 2 (unknown origin) by thermal shift assay. In outline: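 Sirtuin 2 modulation tested by thermal shift assay.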

In series [11] the target is Histone deacetylase. In words: Inhibition of HDAC in human HeLa cell extract after 15 mins by fluorescence assay. The class given is protein assay.

The source made the active and inactive calls. No cut-off for these calls is given here.

Histone deacetylase 2, sequence (Q92769 whole entry): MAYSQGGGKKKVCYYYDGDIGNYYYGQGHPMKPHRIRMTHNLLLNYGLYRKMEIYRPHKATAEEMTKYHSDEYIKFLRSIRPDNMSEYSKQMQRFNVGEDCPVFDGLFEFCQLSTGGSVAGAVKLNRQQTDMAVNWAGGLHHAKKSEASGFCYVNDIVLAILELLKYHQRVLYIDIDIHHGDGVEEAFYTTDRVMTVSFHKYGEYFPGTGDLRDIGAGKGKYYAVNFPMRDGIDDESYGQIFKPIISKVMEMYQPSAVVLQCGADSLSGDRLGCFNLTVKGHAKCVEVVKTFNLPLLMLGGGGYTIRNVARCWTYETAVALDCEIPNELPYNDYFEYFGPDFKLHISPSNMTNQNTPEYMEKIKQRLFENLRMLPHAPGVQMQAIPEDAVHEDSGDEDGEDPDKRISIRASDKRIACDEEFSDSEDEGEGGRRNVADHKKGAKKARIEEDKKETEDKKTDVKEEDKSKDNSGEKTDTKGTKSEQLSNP
Histone deacetylase 1, sequence (Q13547 whole entry): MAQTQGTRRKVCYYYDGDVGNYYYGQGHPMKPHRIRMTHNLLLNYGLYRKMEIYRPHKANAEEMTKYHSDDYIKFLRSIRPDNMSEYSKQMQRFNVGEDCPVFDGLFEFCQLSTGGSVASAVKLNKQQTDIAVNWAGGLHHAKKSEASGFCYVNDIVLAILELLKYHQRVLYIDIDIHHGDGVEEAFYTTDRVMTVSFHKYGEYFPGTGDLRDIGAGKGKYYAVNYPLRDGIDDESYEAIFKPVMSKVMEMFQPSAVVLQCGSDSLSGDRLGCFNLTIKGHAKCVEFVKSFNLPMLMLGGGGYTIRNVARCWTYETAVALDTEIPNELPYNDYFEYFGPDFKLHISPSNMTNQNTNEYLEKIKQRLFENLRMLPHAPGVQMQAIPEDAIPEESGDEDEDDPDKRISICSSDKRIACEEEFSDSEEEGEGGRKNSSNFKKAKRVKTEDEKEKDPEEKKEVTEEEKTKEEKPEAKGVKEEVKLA

What is called inhibition is how much of the control response was suppressed. As usually defined, the IC50 is the concentration needed to halve the response being measured. Low values mean inhibition by little substance, high ones a need for much substance. For the compound `O=C1/C(=C/c2ccc(O)c(O)c2)Oc2cc(O)cc(O)c21` [AUREUSIDIN], the inhibition in series [1] was 100%; in [3], “Dose-dependent effect”. Further, the results for the viability at 72 h, 15 µM in series [2] and in series [8] were 102% and 116%, respectively. The IC50 in series [4] is 48.5 µM; in [5], 38 µM; in [9], 38.9 µM; in series [11] it was 18.5 µM. In addition, the inhibition entry in series [6] and in series [10] was “inactive” in each case. In addition, in series [7], the Activity entry is given as “Dose-dependent effect”.
`O=C1/C(=C/c2ccc(O)c(O)c2)Oc2ccccc21`: the inhibition in [1] is 100%; in [3], “Dose-dependent effect”. The results for the viability at 72 h, 15 µM in series [2] and in series [8] were 95% and 114%, respectively. The IC50 was 26.9 µM in series [4], 11.4 µM in [5], 5.1 µM in series [9] and 8.2 µM in series [11]. The inhibition result in series [6] and in [10] was “inactive” in each case. Besides, in [7], the Activity result is on record as “Dose-dependent effect”.
With `O=C1/C(=C/c2ccc(O)cc2)Oc2ccccc21`, the inhibition in [1] was 100%; in series [3], “Dose-dependent effect”. For the same compound, the viability at 72 h, 15 µM in series [2] is 79%; in [8], 100%. Besides, the IC50 in [4] is 136 µM; in [5], 129 µM; in [9], 100 µM; in series [11] it was 12.6 µM. Moreover, the inhibition entry in [6] and in [10] was “inactive” each time. In addition, the Activity result in series [7] is “Dose-dependent effect”.
Regarding `O=C1/C(=C/c2cccc(O)c2O)Oc2ccccc21`, the inhibition in series [1] was 98%; in [3] it was “Dose-dependent effect”. Moreover, the figures for the viability at 72 h, 15 µM in series [2] and in series [8] were 109% and 113%, respectively. Moreover, the IC50 in [4] turned out to be 26.9 µM; in series [5] it was 21 µM; in series [9], 16.4 µM; in series [11] it was 18.6 µM. Also, the inhibition result in [6] and in series [10] was “inactive” each time. Also, the Activity result in [7] is given as “Dose-dependent effect”.

The values above are taken from ChEMBL document CHEMBL3352210, “Aurones as histone deacetylase inhibitors: identification of key features” (Bioorg Med Chem Lett, 2014).
